Laboratory results from ChEMBL document CHEMBL1124392, “Potential antitumor agents. 57. 2-Phenylquinoline-8-carboxamides as "minimal" DNA-intercalating antitumor agents with in vivo solid tumor activity” (J Med Chem, 1989).
Activity calls are given as the source filed them. The rule behind the calls is not given here.

How the values were obtained:
L1210 = assay: Concentration to inhibit growth of murine leukemia cells in culture by 50%.; format: functional, cell-based; conditions: Mus musculus
Outline: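 Murine L1210 leukemia cells were grown in culture with drug for 40 h. IC50 is the drug concentration, in nM, that inhibits growth by 50%.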

Nucleic Acid [1] = assay: Binding constant to poly[d(G-C)] by ethidium bromide displacement; format: nucleic-acid assay
Nucleic Acid [2] = assay: Binding constant to poly[d(A-T)] by ethidium bromide displacement; format: nucleic-acid assay
P388 [3] = assay: Percentage increase in lifespan of mice treated at 100 mg/kg/day on days 1, 5, 9 after intraperitoneal inoculation of P388 leukemia cells
[4] = test system: Lewis lung carcinoma cell line; assay: Percentage increase in lifespan of mice treated at 150 mg/kg/day on days 5, 9, 13 after intravenous inoculation of lewis lung carcinoma cells; format: functional, Mus musculus
Outline: (§1)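 Mice were given 10^6 Lewis lung carcinoma cells intravenously. Drug was dosed intraperitoneally on days 5, 9 and 13 as a solution in 0.1 mL of 30% v/v ethanol/water, with groups of six animals. Read-out was the percentage increase in lifespan of treated tumor-bearing mice.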

P388 [5] = assay: Percentage increase in lifespan of mice treated at 150 mg/kg/day on days 1, 5, 9 after intraperitoneal up to the toxic dose levels tested; conditions: Mus musculus
[6] = test system: Lewis lung carcinoma cell line; assay: Percentage increase in lifespan of mice treated at 100 mg/kg/day on days 5, 9, 13 after intravenous up to the toxic dose levels tested; format: functional, organism-based; conditions: Mus musculus
Outline: (§2)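 Mice were inoculated intravenously with 10^6 Lewis lung carcinoma cells. Drug was given ip in 30% v/v ethanol/water on days 5, 9 and 13. ILS is the percentage increase in lifespan at the optimal dose, with six animals per group.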

P388 [7] = assay: Percentage increase in lifespan of mice treated at 65 mg/kg/day on days 1, 5, 9 after […] up to the toxic dose levels tested; format: functional, organism-based; conditions: Mus musculus
Outline: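 Mice were inoculated intraperitoneally with 10^6 P388 leukemia cells. Drug was given ip in 30% v/v ethanol/water on days 1, 5 and 9. ILS is the percentage increase in lifespan of treated over untreated tumor-bearing animals at the optimal dose, with six animals per group. Values above 20% count as significant, and long-term survivors were scored at 50 days.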

P388 [8] = assay: Percentage increase in lifespan of mice treated at 100 mg/kg/day on days 1, 5, 9 after intravenous inoculation of P388 leukemia cells; format: functional, Mus musculus; conditions: for ILS at 100 mg/kg/day: Mus musculus, P388
[9] = pKa determined in aqueous solutions spectrophotometrically
[10] = test system: Lewis lung carcinoma cell line; assay: Percentage increase in lifespan of mice treated at 65 mg/kg/day on days 5, 9, 13 after intravenous inoculation of lewis lung carcinoma cells; format: functional, Mus musculus; outline: as §1
P388 [11] = assay: Percentage increase in lifespan of mice treated at 225 mg/kg/day on days 1, 5, 9 after intraperitoneal inoculation of P388 leukemia cells
P388 [12] = assay: Percentage increase in lifespan of mice treated at 100 mg/kg/day on days 1, 5, 9 after intraperitoneal up to the toxic dose levels tested; conditions: Mus musculus
P388 [13] = assay: Percentage increase in lifespan of mice treated at 45 mg/kg/day on days 1, 5, 9 after intraperitoneal up to the toxic dose levels tested; conditions: Mus musculus
[14] = test system: Lewis lung carcinoma cell line; assay: Percentage increase in lifespan of mice treated at 100 mg/kg/day on days 5, 9, 13 after intravenous inoculation of lewis lung carcinoma cells; format: functional, Mus musculus; outline: as §1
[15] = test system: Lewis lung carcinoma cell line; assay: Percentage increase in lifespan of mice treated at 65 mg/kg/day on days 5, 9, 13 after intravenous up to the toxic dose levels tested; format: functional, organism-based; conditions: Mus musculus; outline: as §2
P388 [16] = assay: Percentage increase in lifespan of mice treated at 65 mg/kg/day on days 1, 5, 9 after intraperitoneal up to the toxic dose levels tested; conditions: Mus musculus
Nucleic Acid [17] = assay: Binding constant for poly[d(G-C)] by ethidium bromide displacement; format: nucleic-acid assay
Nucleic Acid [18] = assay: Binding constant for poly[d(A-T)] by ethidium bromide displacement; format: nucleic-acid assay
P388 [19] = assay: Percentage increase in lifespan of mice treated at 65 mg/kg/day on days 1, 5, 9 after intraperitoneal inoculation of P388 leukemia cells

SMILES	IC50 (L1210)	Log K (Nucleic Acid [1])	Log K (Nucleic Acid [2])	ILS (P388 [3])	ILS [6]	further results
CN(C)CCNC(=O)c1cccc2ccc(-c3ccc(N)cc3)nc12	200 nM	6.96	6.42	28	–	ILS [4]: 59
CN(C)CCNC(=O)c1cccc2ccc(-c3ccc(-c4ccccc4)cc3)nc12	1290 nM	6.96	6.88	–	–	ILS (P388 [5]): inactive
CN(C)CCNC(=O)c1cccc2ccc(-c3ccc(Br)cc3)nc12	600 nM	6.68	6.63	72	inactive	–
CN(C)CCCCCNC(=O)c1cccc2ccc(-c3ccccc3)nc12	1300 nM	5.73	5.9	–	inactive	ILS (P388 [7]): inactive
COc1ccc(-c2ccc3cccc(C(=O)NCCN(C)C)c3n2)cc1	1290 nM	6.27	6.4	–	inactive	ILS (P388 [8]): 42; pKa [9]: 3.28
CN(C)CCCNC(=O)c1cccc2ccc(-c3ccccc3)nc12	1140 nM	5.62	5.9	–	inactive	ILS at 100 mg/kg/day (P388 [8]): 71%
CN(C)CCNC(=O)c1cccc2ccc(-c3ccc([N+](=O)[O-])cc3)nc12	290 nM	6.13	6.28	–	–	ILS (P388 [8]): 58; ILS [10]: 85
COc1cccc(-c2ccc3cccc(C(=O)NCCN(C)C)c3n2)c1	860 nM	6.41	6.3	–	–	ILS (P388 [11]): 46
CN(C)CCNC(=O)c1cccc2ccc(-c3ccc(C(F)(F)F)cc3)nc12	2100 nM	6.72	6.64	–	inactive	ILS (P388 [12]): inactive
CN(C)CCNC(=O)c1cccc2ccc(-c3ccc(F)cc3)nc12	730 nM	6.66	6.74	24	inactive	–
CN(C)CCNC(=O)c1cccc2ccc(-c3ccc4ccccc4c3)nc12	860 nM	7.35	7	–	–	ILS (P388 [5]): inactive
CN(C)CCNC(=O)c1cccc2ccc(-c3ccc(NS(C)(=O)=O)cc3)nc12	1330 nM	6.22	6.04	–	–	ILS (P388 [13]): inactive
Br.Br.CN(C)CCNC(=O)c1cccc2ccc(-c3ccc(O)cc3)nc12	1280 nM	6.48	6.3	–	inactive	ILS (P388 [8]): 22
CN(C)CCCCNC(=O)c1cccc2ccc(-c3ccccc3)nc12	680 nM	5.89	6.19	93	–	–
CN(C)CCNC(=O)c1cccc2ccc(-c3ccc(S(C)(=O)=O)cc3)nc12	5800 nM	–	5.68	29	inactive	–
CN(C)CCNC(=O)c1cccc2ccc(-c3ccncc3)nc12	170 nM	6.32	5.82	–	–	ILS [10]: 191
CN(C)CCNC(=O)c1cccc2ccc(-c3cccnc3)nc12	840 nM	6.09	5.81	58	–	ILS [14]: 55
O=C(NCCNCCO)c1cccc2ccc(-c3ccccc3)nc12	36 nM	6.31	6.22	–	–	ILS [15]: inactive; ILS (P388 [16]): inactive
CC(=O)Nc1ccc(-c2ccc3cccc(C(=O)NCCN(C)C)c3n2)cc1	600 nM	–	–	–	–	ILS (P388 [7]): inactive; Log K (Nucleic Acid [17]): 7.07; Log K (Nucleic Acid [18]): 6.49
CN(C)CCNC(=O)c1cccc2ccc(-c3ccccn3)nc12	1640 nM	5.85	5.82	–	–	ILS (P388 [8]): 73; ILS [14]: 84
O=C(NCCN1CCOCC1)c1cccc2ccc(-c3ccccc3)nc12	44 nM	5.61	6.12	–	–	ILS (P388 [16]): inactive
CN(C)CCNC(=O)c1cccc2ccc(-c3ccc(Cl)cc3)nc12	1170 nM	5.99	6.08	52	–	pKa [9]: 2.42; ILS [10]: 45
CN(C)CCNC(=O)c1cccc2ccc(-c3cccc(Cl)c3)nc12	1200 nM	6.47	6.05	–	–	ILS [15]: inactive; ILS (P388 [19]): 40
CN(C)CCNC(=O)c1cccc2ccc(-c3ccccc3Cl)nc12	8100 nM	5.12	5.32	–	–	ILS (P388 [7]): inactive
CN(C)CCNC(=O)c1cccc2ccc(-c3ccc(I)cc3)nc12	400 nM	6.87	6.8	48	inactive	–
CN(C)CCNC(=O)c1cccc2ccc(-c3ccccc3)nc12	–	5.92	5.98	–	–	ILS at 100 mg/kg/day (P388 [8]): 91%; ILS at 100 mg/kg/day ([14]; Mus musculus, Lewis lung carcinoma): 70%
